Experiments:
[1] = molecular target: T1, Gonadotropin-releasing hormone receptor (Homo sapiens, UniProt P30968); assay: Binding affinity towards human gonadotropin releasing hormone receptor using des-Gly10[125I]Tyr5,D-Leu6,NMeLeu7,Pro9-NEt]GnRH as radioligand expressed in HEK293 cells; type: cell-based
T1 sequence (P30968 whole entry): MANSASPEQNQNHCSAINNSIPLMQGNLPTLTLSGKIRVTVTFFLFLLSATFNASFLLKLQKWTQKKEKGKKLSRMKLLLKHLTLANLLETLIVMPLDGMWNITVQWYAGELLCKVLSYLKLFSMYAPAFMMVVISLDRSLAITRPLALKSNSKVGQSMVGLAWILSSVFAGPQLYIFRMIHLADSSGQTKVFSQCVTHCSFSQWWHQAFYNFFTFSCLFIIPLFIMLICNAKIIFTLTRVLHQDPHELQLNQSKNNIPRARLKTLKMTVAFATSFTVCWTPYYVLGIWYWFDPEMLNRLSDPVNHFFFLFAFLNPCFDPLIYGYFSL
In short: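 Competitive displacement at cloned human GnRH receptor expressed in HEK293 cells, 96-well filtration format. Three to eight independent experiments.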

[2] = Clearance in mouse; type: ADME, organism-based; conditions: in vivo
In short: (§1)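 Mice dosed orally and intravenously at 10 mg/kg. Pharmacokinetic parameters derived from plasma exposure after each route.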

[3] = Half life in mouse; type: ADME, organism-based; conditions: in vivo; in short: as §1
[4] = Bioavailability in mouse; type: ADME, organism-based; conditions: in vivo; in short: as §1
[5] = Volume of distribution in mouse; type: ADME, organism-based; conditions: in vivo; in short: as §1
[6] = Inhibitory concentration of compound against GnRH stimulated calcium flux in transfected cells; type: functional, cell-based
In short: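 GnRH-stimulated Ca2+ flux measured in hGnRH receptor-transfected cells. Inhibition tested across a concentration series, with IC50 taken from the dose-response curve.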

[7] = molecular target: T2, Gonadotropin-releasing hormone receptor (Rattus norvegicus, UniProt P30969); assay: Tested for binding affinity towards rat gonadotropin releasing hormone receptor
T2 sequence (P30969 whole entry): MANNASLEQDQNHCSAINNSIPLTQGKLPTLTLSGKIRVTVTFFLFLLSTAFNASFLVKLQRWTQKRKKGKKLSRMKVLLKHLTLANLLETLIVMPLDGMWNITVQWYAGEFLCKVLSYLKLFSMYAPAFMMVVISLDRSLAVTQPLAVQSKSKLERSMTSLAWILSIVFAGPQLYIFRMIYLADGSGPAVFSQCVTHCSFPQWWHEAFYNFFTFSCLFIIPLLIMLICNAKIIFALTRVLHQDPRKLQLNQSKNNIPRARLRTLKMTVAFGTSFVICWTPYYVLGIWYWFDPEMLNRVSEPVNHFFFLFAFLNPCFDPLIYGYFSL

Compound	Ki [1] [µM]	also measured
COc1cccc(-c2c(C)n(Cc3c(F)cccc3F)c(=O)n(C[C@@H](C3CCCC3)N(C)C)c2=O)c1F	0.0006	–
COc1cccc(-c2c(C)n(Cc3c(F)cccc3F)c(=O)n(C[C@H](Cc3ccccc3)N(C)C)c2=O)c1F	0.0079	–
COc1cccc(-c2c(C)n(Cc3c(F)cccc3F)c(=O)n(C[C@@H](N)CCc3ccccc3)c2=O)c1F	0.965	–
COc1cccc(-c2c(C)n(Cc3c(F)cccc3F)c(=O)n(C[C@@H](N)Cc3ccccc3)c2=O)c1F	0.016	clearance [2]: 65.6 mL/min/kg; half-life [3]: 54 min; bioavailability [4]: 11%; Vd [5]: 4.9 L/kg
COc1cccc(-c2c(C)n(Cc3c(F)cccc3F)c(=O)n(C[C@H](N)Cc3ccccc3)c2=O)c1F	0.066	–
COc1cccc(-c2c(C)n(Cc3c(F)cccc3F)c(=O)n(C[C@@H](N)C3CCCC3)c2=O)c1F	0.094	–
COc1cccc(-c2c(C)n(Cc3c(F)cccc3F)c(=O)n(C[C@@H](C3CCCCC3)N(C)C)c2=O)c1F	0.0041	–
COc1cccc(-c2c(C)n(Cc3c(F)cccc3F)c(=O)n(C[C@H](N)C3CCCCC3)c2=O)c1F	0.0065	clearance [2]: 65.4 mL/min/kg; IC50 [6]: 0.06 µM; half-life [3]: 78 min; bioavailability [4]: 11%; Vd [5]: 7.3 L/kg
COc1cccc(-c2c(C)n(Cc3c(F)cccc3F)c(=O)n(C[C@H](C3CCCC3)N(C)C)c2=O)c1F	0.0024	–
COc1cccc(-c2c(C)n(Cc3c(F)cccc3F)c(=O)n(CC(N)C3CCCCC3)c2=O)c1F (single isomer, unassigned)	0.046	–

Further lines, with some results ahead:

Ki [1] [µM]	Compound	also measured
0.071	COc1cccc(-c2c(C)n(Cc3c(F)cccc3F)c(=O)n(C[C@H](N)CC(C)(C)C)c2=O)c1F	–
0.0012	CN[C@H](CC(C)C)Cn1c(=O)c(-c2cccc(OC)c2F)c(C)n(Cc2c(F)cccc2F)c1=O	–
0.039	COc1cccc(-c2c(C)n(Cc3c(F)cccc3F)c(=O)n(C[C@@H](N)CC(C)C)c2=O)c1F	–
0.012	COc1cccc(-c2c(C)n(Cc3c(F)cccc3F)c(=O)n(C[C@@H](CC(C)C)NC(C)C)c2=O)c1F	–
0.012	COc1cccc(-c2c(C)n(Cc3c(F)cccc3F)c(=O)n(C[C@H](NC(C)C)C3CCCC3)c2=O)c1F	–
> 10	COc1cccc(-c2c(C)n(Cc3c(F)cccc3F)c(=O)n(C[C@H](C)N)c2=O)c1F	–
0.0064	COc1cccc(-c2c(C)n(Cc3c(F)cccc3F)c(=O)n(C[C@H](N)CC(C)C)c2=O)c1F	clearance [2]: 65.7 mL/min/kg; half-life [3]: 42 min; bioavailability [4]: 6%; Vd [5]: 3.9 L/kg
0.595	COc1cccc(-c2c(C)n(Cc3c(F)cccc3F)c(=O)n(C[C@@H](C)N)c2=O)c1F	–
0.973	COc1cccc(-c2c(C)n(Cc3c(F)cccc3F)c(=O)n(C[C@@H](N)C(C)C)c2=O)c1F	–
0.01	COc1cccc(-c2c(C)n(Cc3c(F)cccc3F)c(=O)n(C[C@H](N)C3CCCC3)c2=O)c1F	–
0.051	COc1cccc(-c2c(C)n(Cc3c(F)cccc3F)c(=O)n(C[C@H](C)NCc3ccccc3)c2=O)c1F	clearance [2]: 81.3 mL/min/kg; half-life [3]: 66 min; bioavailability [4]: 3%; Vd [5]: 7.9 L/kg
0.0081	CN[C@@H](Cc1ccccc1)Cn1c(=O)c(-c2cccc(OC)c2F)c(C)n(Cc2c(F)cccc2F)c1=O	clearance [2]: 97.2 mL/min/kg; IC50 [6]: 0.02 µM; half-life [3]: 48 min; bioavailability [4]: 42%; Ki [7]: 11 µM; Vd [5]: 6.9 L/kg
0.023	COc1cccc(-c2c(C)n(Cc3c(F)cccc3F)c(=O)n(C[C@H](NC(C)C)C3CCCCC3)c2=O)c1F	–
0.051	COc1cccc(-c2c(C)n(Cc3c(F)cccc3F)c(=O)n(C[C@H](N)C(C)C)c2=O)c1F	–
